Source: paper PMC9574760 (Food Chemistry: Molecular Sciences, 2022)
Ends that are not written are not given here.

Tests used:
porcine pepsin = test: In vitro simulated gastric digestion stability, RP-HPLC; format: in vitro ADME; details: pig, simulated gastric fluid with porcine pepsin, pH 2
Outline: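 Test peptide was digested with […] porcine pepsin at pH 2.0 ([…] KCl-HCl) and an enzyme:substrate ratio of 1:30 (w/w). Digestion ran 2 h at 37℃, shaking at 170 rpm. Enzyme was inactivated in boiling water for 10 min and the digest centrifuged at 6000 × g for 15 min. Peptide before and after digestion was compared by C18 RP-HPLC with water/0.1 % TFA and acetonitrile/0.1 % TFA, 1.0 mL/min, 220 nm detection; triplicate.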

elastase [1] = target: T1, elastase (Sus scrofa, UniProt P00772); test: Elastase inhibition test; format: biochemical
Outline: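 Elastase from the commercial supply; test compound in 50 mM Tris-HCl, pH 8.0. The 1 mM substrate solution and the sample (buffer for the negative control) were mixed and A410 was read. Then 100 mU/mL elastase was added and incubated 5 min at 25℃, stopped with 2 M HCl, and A410 was read again. EGCG reference at 0.5 mg/mL; three independent experiments.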

elastase [2] = target: T1, elastase; details: bovine elastin peptides; ref Liu, Su, Zhou, Zhang, Zheng, & Zhao, 2018; cited from earlier work

T1 sequence (P00772 27-266): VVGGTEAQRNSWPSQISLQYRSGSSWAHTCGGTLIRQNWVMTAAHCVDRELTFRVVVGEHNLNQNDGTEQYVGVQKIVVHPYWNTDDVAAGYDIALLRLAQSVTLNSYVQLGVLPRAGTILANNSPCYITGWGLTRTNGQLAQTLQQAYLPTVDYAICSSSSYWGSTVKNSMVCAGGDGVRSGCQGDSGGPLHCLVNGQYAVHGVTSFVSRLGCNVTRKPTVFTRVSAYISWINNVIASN

| Substance | remaining at 2 h, 1 mg/mL (porcine pepsin) [%] | IC50 (elastase [1]) [µM] | elastase inhibitory activity (in words) (elastase [2]) |
| --- | --- | --- | --- |
| FFVPF [FFVPF, Phe-Phe-Val-Pro-Phe] | 87.5 ± 1.24 | 715 |  |
| GLGPGVG |  |  | weakly active |
| GLPY |  |  | most active |
| GPGGVGAL |  |  | weakly active |
